High-throughput results: PubChem BioAssay, several laboratories
GLD-1 TGE inh: GLD-1-TGE RNA interaction inhibition (C. elegans) | Q17339 | 320,000 compounds, 0.44% hits | inhibition, % at 5.96 µM | purified GLD-1 + fluorescein TGE RNA, fluorescence polarization;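 active = percent inhibition above a per-plate cutoff, the plate mean of test compounds plus 3 SD, cut at about 30% in these data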;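 note: 0% = DMSO wells with GLD-1 and probe and 100% = wells lacking GLD-1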
Target sequence (Q17339 whole entry, looked up): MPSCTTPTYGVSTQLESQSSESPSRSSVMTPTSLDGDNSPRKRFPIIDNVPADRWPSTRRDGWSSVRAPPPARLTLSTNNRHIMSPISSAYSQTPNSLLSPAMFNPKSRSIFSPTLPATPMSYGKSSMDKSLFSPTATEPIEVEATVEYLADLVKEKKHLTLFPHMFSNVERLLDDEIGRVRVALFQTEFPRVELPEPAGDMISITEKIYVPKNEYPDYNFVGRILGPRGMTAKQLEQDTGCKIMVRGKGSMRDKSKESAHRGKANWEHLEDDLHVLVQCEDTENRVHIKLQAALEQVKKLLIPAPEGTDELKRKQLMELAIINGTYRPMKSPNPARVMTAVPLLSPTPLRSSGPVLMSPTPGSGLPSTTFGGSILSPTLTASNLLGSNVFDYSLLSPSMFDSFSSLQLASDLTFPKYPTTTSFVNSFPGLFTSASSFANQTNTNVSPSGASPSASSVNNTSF
Bcl-xL primary: inhibitors of human Bcl-xL. GST-Bcl-xL / FITC-Bim BH3 peptide fluorescence polarization. AID 2129. 320,000 compounds, 0.7% hits. Q07817. inhibition, % at 10.9 µM;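 active = inhibition above the mean of all tested compounds plus 3 SD, cutoff set per campaign, cut at about 30% in these data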;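 note: 0% = DMSO wells and 100% = unlabeled Bim-BH3 peptide competitor; inhibitors lower millipolarization by displacing the labeled peptide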
Target sequence (Q07817 whole entry, looked up): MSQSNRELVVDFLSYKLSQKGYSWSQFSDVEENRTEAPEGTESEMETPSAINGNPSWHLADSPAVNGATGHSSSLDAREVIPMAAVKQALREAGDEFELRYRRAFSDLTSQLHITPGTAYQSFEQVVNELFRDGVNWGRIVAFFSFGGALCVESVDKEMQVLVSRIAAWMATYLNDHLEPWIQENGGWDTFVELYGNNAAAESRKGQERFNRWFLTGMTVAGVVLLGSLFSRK
VIM-2 inhibitor: blocks Pseudomonas aeruginosa VIM-2 metallo-beta-lactamase. purified VIM-2, nitrocefin hydrolysis, epi-absorbance fluorescence. inhibition, % at 5.6 µM. 290,000 compounds, 0.89% hits;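 active = inhibition above the mean of all tested compounds plus 3 SD, cutoff set per screening run, cut at about 7.5% in these data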;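 note: red hydrolysis product quenches plate fluorescence so inhibitors raise well fluorescence; 0% = enzyme with DMSO and 100% = DMSO without enzyme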
EBV gp42 block: blocks Epstein-Barr virus glycoprotein 42 binding; Q1HVG2; Fluorescence polarization binding assay, mP read-out; inhibition, % (tested at 21.74 µM); 220,000 compounds, 0.42% hits; AID 1085; in the data active = inhibition above about 50%
MEX-5 binding: C. elegans MEX-5 TCR-2 RNA binding activity. Q9XUB2. MEX-5/FITC-TCR2 RNA binding, fluorescence polarization; stronger effect = lower value. activity score (negative = inhibition of binding), % at 10 µM. 300,000 compounds, 0.38% hits. AID 1832;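 active = inhibition past about -25% in most replicates, and total fluorescence under double the plate's negative control median, limit read from the data; inconclusive = replicates evenly split on the limit, or fluorescence at least double controls; inactive = too little inhibition in most replicates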;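 note: 0% = DMSO and -100% = 5 µM competing unlabeled TCR2 RNA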
IMP-1 inh: inhibitors of Pseudomonas aeruginosa IMP-1 metallo-beta-lactamase | purified IMP-1, nitrocefin hydrolysis, epi-absorbance fluorescence | inhibition, % at 5.6 µM | 290,000 compounds, 0.45% hits | AID 1556;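 active = inhibition above the mean plus 3 SD of all compounds in the same screening run, cut at about 4.5% in these data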;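 note: 0% = IMP-1 with DMSO and 100% = DMSO wells lacking enzyme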
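System: purified IMP-1 / Input: IMP-1 dispensed at 0.2 nM / Medium: 50 mM HEPES pH 7.1, 50 µM ZnSO4, 0.05% Brij 35 / Timing: 15 min enzyme–compound preincubation, then 25 min nitrocefin reaction, 25 °C / Technique: plate fluorescence quenching by hydrolysis product, ex 480/em 530 nm / Repeats: singlicate testing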
The depositor's hits bear a star; ? = inconclusive; . = not tested or not shown; + = active, no number; ! = not active in a repeat. Sampled rows, rich in hits. Any-hit rate of the full collection: about 2.2%.

SMILES	GLD-1 TGE inh	Bcl-xL primary	VIM-2 inhibitor	EBV gp42 block	MEX-5 binding	IMP-1 inh
O=c1c2ccccc2nc2n1CC/C2=C\c1ccccc1[N+](=O)[O-]	.	.	1.4	65.8*	.	0.7
CCOC(=O)C1=C(CSc2nc3c(cc2C#N)CN(C)CC3)OC(N)=C(C#N)C1c1ccccc1 (stereo not drawn)	27.4	67.6*	-0.4	20.3	-6.3	-1.1
O=C(Nc1nc2cc3c(cc2s1)OCCO3)c1ccc([N+](=O)[O-])o1	3.3	6.0	-3.2	.	-4.4	-4.1
CCC(C)(C(=O)NC1CCCCC1)N(C)C(=O)c1ccccn1 (stereo not drawn)	1.4	51.6*	-5.4	-9.3	-2.7	-3.8
CCOC(=O)C(=CNc1ccc(NC2=NCC(C)(C)S2)cc1)C(=O)OCC	1.7	4.9	10.1*	-6.6	-2.9	-4.7
CC1=C[C@H]2OC(=O)[C@@H](C)[C@H]2C[C@@H]2[C@H]1C[C@@H](O)[C@@]2(C)O	114.4*	0.8	.	-7.9	0.7	.
CCn1c(N2CCN(Cc3ccc([N+](=O)[O-])cc3)CC2)nc2ccccc21	-0.4	2.5	-0.9	.	-7.8	23.4*
CC(C)Oc1ccc(CN2CCCC(CO)(Cc3ccc(F)cc3)C2)cc1 (stereo not drawn)	5.2	35.6*	-1.1	.	0.8	-1.0
COc1ccccc1NC(=O)c1ccc[n+]([O-])c1	5.8	4.5	0.3	.	0.5	0.7
Cc1nc(-c2ccc(O)c(O)c2)cs1	4.0	23.0	-1.3	-47.3	-51.2*	-1.2
COC(=O)CCCC1=CC2=CC(=O)C(C)(OC(=O)C3CCCC3)C(=O)C2=CO1 (stereo not drawn)	47.8*	44.6*	.	10.8	-26.7*	.
COc1ccc(Cl)cc1NC(=O)CN(C)C(=O)Cn1cnnn1	-4.3	.	.	.	.	.
COc1ccc(NC(=O)NCc2cccnc2)c(OC)c1	9.1	2.9	0.0	.	5.2	15.6*
CC(=O)Nc1ccc(S(=O)(=O)N[C@@H](C)C(=O)N2CCN(C/C=C/c3ccccc3)CC2)cc1	0.8	4.3	.	.	.	.
O=Cc1cc2ccccc2nc1SCc1ccc(Cl)c(Cl)c1	-3.4	3.5	-0.6	10.1	-2.8	4.7*
COc1ccc(C(C)=O)c(Oc2ccc(S(=O)(=O)N3CCOCC3)cn2)c1	1.0	1.2	.	.	.	.
Cc1cccc(NC(=O)CSc2nnc(CSc3nc(C)cc(C)n3)o2)c1	2.4	31.0*	-1.2	-9.1	-3.1	-2.3
COc1ccc(C2=Nn3c(nnc3-c3cccnc3)SC2)cc1OC	3.6	10.6	.	.	-1.1	.
CC(=O)Nc1ccc(C(=O)NNC(=O)Cc2ccccc2)cc1	0.4	-0.1	-1.8	-15.0	0.8	0.9
Cc1ccccc1CN1CCN(Cc2cc(=O)c3ccccc3[nH]2)CC1CCO (stereo not drawn)	6.5	7.3	-1.8	.	2.8	8.3*
CCOC(=O)C1=C(COC(=O)[C@H](C)NS(=O)(=O)c2ccc(NC(C)=O)cc2)NC(=O)NC1C (stereo partly drawn)	2.5	-2.1	.	.	.	.
CCN(CC)C(=O)Cn1c(C)c(/C=C/c2cc[n+](C)cc2)c2ccccc21	60.3*	-98.1	3.5	.	?	2.4
O=C(Nc1ccc(F)cc1F)Nc1ccc(F)cc1F	3.4	6.6	-2.5	0.2	-1.0	-2.8
COc1ccc(OC)c(-c2oc3ccccc3c(=O)c2O)c1	3.7	2.3	1.9	1.7	-0.8	-0.7
COc1cc(/C=C2/C(=O)N(c3ccc(C)c(C)c3)N=C2C)cc([N+](=O)[O-])c1O	-14.8	20.9	-2.2	.	1.0	-5.7
SMILES	GLD-1 TGE inh	Bcl-xL primary	VIM-2 inhibitor	EBV gp42 block	MEX-5 binding	IMP-1 inh
Cc1c(C(=O)Nc2c3c(nn2C(C)(C)C)CS(=O)(=O)C3)cccc1[N+](=O)[O-]	3.5	5.6	1.1	.	0.5	-3.3
O=C(CCN1C(=O)C2C3C=CC(C3)C2C1=O)NCCN1CCCc2ccccc21 (stereo not drawn)	13.6	34.0*	-0.5	-5.3	0.4	-1.2
CCc1cc(=O)oc2cc(C)cc(OCC(=O)NCCN3CCOCC3)c12	-0.8	0.0	3.8	.	-2.8	-0.2
O=C(NN1C(=O)c2ccccc2NC1c1ccc([N+](=O)[O-])o1)c1ccc(Br)cc1 (stereo not drawn)	0.0	9.6	-1.9	-7.2	0.9	-2.2
O=C(O)CSc1cccc[n+]1[O-]	1.2	3.9	-2.2	-14.7	1.4	-1.1
CCOC(=O)CN1C(=O)S/C(=C/c2ccc(OC)c([N+](=O)[O-])c2)C1=O	7.5	3.4	-2.4	7.7	1.4	-2.3
COc1ccc(-c2csc3nc(-c4cccnc4)nc(Cl)c23)cc1OC	-6.1	5.5	11.6*	-4.7	-0.6	-3.4
CCCc1ccc(C(=O)CN2C(=O)C(=O)N(C3CCCC3)C2=O)cc1	5.5	1.4	.	.	.	.
CCCCC1OC2(C)OC(=N)C1(C#N)C(C#N)(C#N)C2c1ccccc1 (stereo not drawn)	22.7	21.2	-1.3	9.1	.	-2.3
COc1ccc(OC)c(-c2c3cc(O)c(=O)cc-3oc3cc(O)c(O)cc23)c1	75.5*	110.5*	0.6	168.4*	.	4.7*
Cc1cc(C(=O)COC(=O)c2cccnc2Cl)c(C)n1C	2.4	.	.	.	.	.
NS(=O)(=O)c1ccc(NC(=O)c2ccc(-c3ccccc3)cc2)cc1	.	.	-2.6	62.1*	.	-0.8
Cc1cn2c(=O)c(C(=O)N3CCN(c4ccccc4Cl)CC3)cnc2s1	-0.8	2.4	.	.	0.3	.
CC1(C)CC(=O)C2=C(C1)OC(N)=C(C#N)C2c1ccccc1[N+](=O)[O-] (stereo not drawn)	119.4*	164.6*	-3.1	14.8	-80.1*	-2.2
Cc1ccc(C2(C)NC(=O)N(CC(=O)N3CCN(S(=O)(=O)c4ccc(Cl)s4)CC3)C2=O)cc1 (stereo not drawn)	-2.2	-0.8	.	.	5.9	.
Cn1c(=O)c(C(=O)Nc2ccccc2S(N)(=O)=O)c(O)c2ccccc21	1.0	34.0*	1.2	-9.9	1.8	-1.2
CN1CCN(/N=C/c2ccc(-c3ccccc3)cc2)CC1	5.3	5.0	0.4	-17.6	3.7	-1.4
O=C(c1cccc(S(=O)(=O)Nc2ccc(F)cc2)c1)N1CCOCC1	-0.8	-5.3	.	.	.	.
COc1ccc(N2CCN(S(=O)(=O)CCNC(=O)C3CC(=O)N(c4ccccc4)C3)CC2)cc1 (stereo not drawn)	2.5	-3.5	-7.2	.	-0.7	-3.0
Cc1ncc(CO)c(/C=N/Nc2ccc(C(F)(F)F)cn2)c1O	4.9	39.6*	-0.6	.	18.8	-1.9
Nc1c(C(=O)Nc2ccc(S(=O)(=O)N3CCCC3)cc2)sc2nc3cc4c(cc3cc12)CCC4	-12.8	-9.2	-0.7	45.4	-2.3	0.9
COc1ccc(/C=N/Nc2ccc([N+](=O)[O-])cc2)cc1Cn1cc([N+](=O)[O-])cn1	-3.0	-33.8	-1.0	-6.0	-1.8	4.6*
NS(=O)(=O)c1cc(C(=O)NC2CCSc3ccccc32)ccc1Cl (stereo not drawn)	5.9	33.6*	-3.0	.	?	-5.5
CC1C2(C)OC(=N)C(C#N)(C(C)O2)C1(C#N)C#N (stereo not drawn)	24.6	51.6*	-1.8	11.0	-30.4*	-3.0
Clc1cccc(Cl)c1C1Nc2cccc3cccc(c23)N1	13.2	15.8	-1.8	.	1.5	-0.4
CCOC(=O)C1=C(CSc2nc3c(cc2C#N)CN(C)CC3)OC(N)=C(C#N)C1c1ccc(F)cc1 (stereo not drawn)	25.1	39.3*	0.9	27.2	-8.7	-0.3
